Source: PMC9390995 (Science Advances, 2022)

Assays:
[1] = tested on: p-STAT5/p-STAT6 in hPBMCs; experiment: γc cytokine-stimulated STAT phosphorylation, Western blot; type: cell-based, human; settings: fig. S1
Outline: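 hPBMCs in RPMI 1640 with 10% FBS at 37°C, 5% CO2, plated 5×10^5 per well. Pretreated 1 h with test compound, then stimulated with IL-2, IL-4, IL-7, IL-9, IL-15 or IL-21. Lysed in RIPA buffer with protease/phosphatase inhibitors. p-STAT5/p-STAT6 by Western blot normalized to GAPDH; three independent experiments.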

JAK2 = settings: read-out: IC50 against JAK2; cited from earlier work
JAK1 = JAK1 (Homo sapiens, UniProt P23458); settings: biochemical assays; cited from earlier work
Sequence of JAK1 (P23458 whole entry): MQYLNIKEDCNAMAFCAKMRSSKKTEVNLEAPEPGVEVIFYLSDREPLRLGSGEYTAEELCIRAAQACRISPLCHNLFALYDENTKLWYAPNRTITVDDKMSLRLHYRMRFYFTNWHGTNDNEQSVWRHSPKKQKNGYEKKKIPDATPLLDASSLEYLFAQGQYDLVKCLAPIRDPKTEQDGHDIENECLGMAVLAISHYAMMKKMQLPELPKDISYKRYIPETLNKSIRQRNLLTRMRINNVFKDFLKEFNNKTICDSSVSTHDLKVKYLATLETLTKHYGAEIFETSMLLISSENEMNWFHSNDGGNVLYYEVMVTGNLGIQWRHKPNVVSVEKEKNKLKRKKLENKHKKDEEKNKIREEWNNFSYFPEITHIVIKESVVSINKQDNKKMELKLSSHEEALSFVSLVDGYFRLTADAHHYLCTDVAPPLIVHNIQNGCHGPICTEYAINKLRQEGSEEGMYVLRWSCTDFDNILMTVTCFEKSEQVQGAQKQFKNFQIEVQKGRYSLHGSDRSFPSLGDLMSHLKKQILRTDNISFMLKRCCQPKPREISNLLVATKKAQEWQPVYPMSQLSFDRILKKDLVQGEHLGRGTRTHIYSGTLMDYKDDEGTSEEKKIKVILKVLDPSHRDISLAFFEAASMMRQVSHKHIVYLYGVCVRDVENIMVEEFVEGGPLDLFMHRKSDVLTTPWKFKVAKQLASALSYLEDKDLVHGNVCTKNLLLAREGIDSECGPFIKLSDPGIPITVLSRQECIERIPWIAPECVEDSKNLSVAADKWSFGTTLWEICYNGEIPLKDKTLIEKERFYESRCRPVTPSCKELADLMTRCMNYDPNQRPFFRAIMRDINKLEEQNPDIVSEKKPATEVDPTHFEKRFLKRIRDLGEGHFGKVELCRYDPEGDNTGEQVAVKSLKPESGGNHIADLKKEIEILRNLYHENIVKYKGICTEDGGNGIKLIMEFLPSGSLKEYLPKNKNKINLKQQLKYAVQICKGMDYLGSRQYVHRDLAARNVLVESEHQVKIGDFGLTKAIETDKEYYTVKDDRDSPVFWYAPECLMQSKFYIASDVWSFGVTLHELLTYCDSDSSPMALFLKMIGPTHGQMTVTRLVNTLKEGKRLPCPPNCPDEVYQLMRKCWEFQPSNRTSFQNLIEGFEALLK

C=CC(=O)N1C[C@H](Nc2ncnc3[nH]ccc23)CC[C@@H]1C [Ritlecitinib, 1-((2S,5R)-5-((7H-pyrrolo[2,3-d]pyrimidin-4-yl)amino)-2-methylpiperidin-1-yl)prop-2-en-1-one]
IL-2-induced p-STAT5 levels [1]: potent inhibition | IC50 (JAK2): > 10 µM

CC[C@@H]1CN(C(=O)NCC(F)(F)F)C[C@@H]1c1cnc2cnc3[nH]ccc3n12 [upadacitinib]
preference for JAK1 over JAK2 (JAK1): 2.4 fold

O=C(Nc1nc2cccc(-c3ccc(CN4CCS(=O)(=O)CC4)cc3)n2n1)C1CC1 [filgotinib]
preference for JAK1 over JAK2 (JAK1): 2.8 fold
